From PubChem
MPTP inh: permeability transition pore inhibition | 360,000 tested, 1.4% active | AID 602449 | isolated mouse mitochondria, Ca2+ swelling absorbance, 30 min | inhibition, % at 10 µM;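 active = inhibition of 50% or more, scaled per plate between neutral and stimulator controls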
B2AR ag: agonists of human beta-2 adrenergic receptor inducing internalization | response, % (no concentration beside the values) | 340,000 tested, 0.43% active | Am2.2-beta2AR cells, FAP receptor internalization, flow cytometry | P07550 | AID 504454;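 active = response above a set limit, near 3 SD of response in nonfluorescent compounds, cut at about 42% in these data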
Target sequence (P07550 whole entry, looked up): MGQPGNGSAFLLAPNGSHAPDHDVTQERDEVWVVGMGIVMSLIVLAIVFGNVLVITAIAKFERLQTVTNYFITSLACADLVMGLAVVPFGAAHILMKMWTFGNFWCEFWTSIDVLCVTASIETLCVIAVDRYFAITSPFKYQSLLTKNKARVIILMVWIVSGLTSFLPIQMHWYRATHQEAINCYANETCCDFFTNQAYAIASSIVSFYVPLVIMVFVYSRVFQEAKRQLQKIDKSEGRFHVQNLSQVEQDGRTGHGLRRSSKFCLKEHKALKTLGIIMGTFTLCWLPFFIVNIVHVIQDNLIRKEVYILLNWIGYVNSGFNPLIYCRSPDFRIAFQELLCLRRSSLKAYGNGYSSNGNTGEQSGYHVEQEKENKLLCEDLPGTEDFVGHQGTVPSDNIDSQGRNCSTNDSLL
Granule exo inh: lytic granule exocytosis inhibition; TALL-104 LAMP-1 surface exposure, flow cytometry; cells stimulated with thapsigargin and PMA; inhibition, % at 10 µM; 360,000 tested, 0.66% active; AID 651702;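 active = inhibition above about 55%, limit read from the data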
V-ATPase pHluor: alters yeast V-ATPase proton transport; S. cerevisiae, pHLuorin cytosolic pH fluorescence; response, % at 10 µM; 350,000 tested, 0.37% active; AID 504577; in the data active = response mostly above about 7.3%, no sharp cut-off; inactive = mostly below about 5.4%; note: actives read high
rCAG RNA binder: r(CAG) repeat RNA binding. TO-PRO-1 dye displacement fluorescence. inhibition, % at 3 µM. 370,000 tested, 1.3% active. AID 651821;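 active = inhibition above the plate cutoff, the mean of all test compounds on that plate plus 3 SD, cut at about 35% in these data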;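 note: higher means more dye released from RNA so lower well fluorescence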
T cell modulator: T cell immune modulators affecting CD8 T cell-vesicle binding. 2C CD8+ T cell-vesicle binding, flow cytometry; active compounds read low. response (vesicle binding), % at 7 µM. 330,000 tested, 0.068% active. AID 2052;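 active = response, share of CD8 T cells binding vesicles, and their 90th percentile fluorescence all below set limits, cut at about 80% in these data, passing the limit was not always enough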;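 note: values below 100% mean blocked vesicle binding to the CD8+ T cells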
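Also added: QL9-peptide-loaded Drosophila micro-vesicles bearing Ld, ICAM-1 and B7-1; Test system: purified 2C TCR transgenic mouse naive CD8+ T cells; Measured by: cytometric PE anti-B7-1 and Alexa647 anti-CD8 signals after 1% paraformaldehyde fixation; Timing: binding step 1.5 h, 37 °C, antibody labelling 20 min, ice.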
MPTP counter: Rhodamine 123 counter-screen of mitochondrial pore hits; inhibition, % at 10 µM; isolated mitochondria, membrane potential, Rhodamine 123 fluorescence; shares compounds with MPTP inh; AID 624504; 5,000 tested, 78% active; in the data active = inhibition above about 22%
MPTP swell DR: MPTP inhibition, dose response swelling confirmation; IC50, µM; isolated mitochondria swelling, absorbance; 780 tested, 58% active; shares compounds with MPTP inh; in the data active = IC50 below about 20 µM
MPTP counter DR: active in counter-screen for permeability transition pore inhibitors; shares compounds with MPTP inh; IC50, µM; 780 tested, 49% active; isolated mitochondria counterscreen, fluorescence read-out; in the data active = IC50 below about 80 µM
Granule exo CP1: blocks lytic granule exocytosis; TALL-104 cells, LAMP-1 externalization, flow cytometry; stimulated with PMA plus thapsigargin; 1,500 tested, 11% active; shares compounds with Granule exo inh; AID 651954; inhibition, % at 10 µM; in the data active = inhibition above about 60%
rCAG bind conf: r(CAG) RNA repeat binding, confirmation | inhibition, % at 3 µM | 4,300 tested, 70% active | TO-PRO-1 dye displacement fluorescence | shares compounds with rCAG RNA binder | AID 652065;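 active = inhibition above a per-plate cutoff, the mean inhibition of sample wells plus 3 SD, cut at about 35% in these data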;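 note: loss of TO-PRO-1 fluorescence as compound displaces dye from 1x1 AA loop RNA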
dCAG dye counter: counter-screen for rCAG RNA binders: DNA CAG dye complex inhibitors | d(CAG) DNA oligo TO-PRO-1 dye displacement, fluorescence | 4,300 tested, 94% active | shares compounds with rCAG RNA binder | inhibition, % at 3 µM;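 active = inhibition above its plate's cutoff, the mean test-well inhibition plus 3 SD, cut at about 4.8% in these data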;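 note: hits displace the dye from DNA and so lower well fluorescence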
dCAG dye DR: counter-screen for rCAG binders: inhibitors of DNA CAG TO-PRO-1 complex. shares compounds with rCAG RNA binder. DNA CAG/GTC duplex TO-PRO-1 dye displacement fluorescence. IC50, µM. 250 tested, 20% active; in the data active = IC50 below about 10 µM
Each line names hits and unclear results; the compound was inactive in the other large screens (follow-up assays come after a bar, where shown). In the library only some 3.8% were active in any assay of this set; here they are far more common.

O=C(Nc1ccccc1)N1Cc2ccccc2-n2nncc2C1	none (no result: T cell modulator)
CC(Cc1ccccc1)NCc1ccccc1O (stereo unspecified)	none
CN1CCC(O)(c2cccs2)C(C(=O)c2cccs2)C1 (stereo unspecified)	Granule exo inh 75 | Granule exo CP1 inactive
CCOC(=O)[C@]12Cc3cc(Cl)ccc3[C@H]1N(C1CCCCC1)C(=O)c1cc(OC)ccc12	Granule exo inh 100 (no result: B2AR ag, V-ATPase pHluor, T cell modulator) | Granule exo CP1 92
CC(C)CNC(=O)c1c(N)n(Cc2ccc3c(c2)OCO3)c2nc3ccccc3nc12	Granule exo inh 56 | Granule exo CP1 81
O=C1/C(=C\c2cc3c(cc2Cl)OCO3)N2CCC1CC2	none
CCOC(=O)[C@]12Cc3cc(C)ccc3[C@H]1N(C1CCCCC1)C(=O)c1ccccc12	Granule exo inh 60 (no result: B2AR ag, V-ATPase pHluor, T cell modulator) | Granule exo CP1 inactive
CCCN1CCc2cccc3c2[C@H]1Cc1ccc(O)c(O)c1-3	Granule exo inh 101 (no result: rCAG RNA binder) | Granule exo CP1 inactive
CCOC(=O)[C@]12Cc3cc(C)ccc3[C@H]1N(Cc1ccccc1)C(=O)c1cc(OC)ccc12	none (no result: B2AR ag, V-ATPase pHluor, T cell modulator)
COc1ccc(C2CC(c3c(O)n(CCc4ccccc4)c(=O)[nH]c3=O)=NN2)cc1OC (stereo unspecified)	rCAG RNA binder 42 | rCAG bind conf inactive | dCAG dye counter 8.0
CNc1ccc2oc(C[C@H]3O[C@@]4(CC[C@H]3C)O[C@H]([C@H](C)C(=O)c3ccc[nH]3)[C@H](C)C[C@H]4C)nc2c1C(=O)O	MPTP inh 96, rCAG RNA binder 79 | MPTP counter inactive | rCAG bind conf 38 | dCAG dye counter 7.3
CC[C@@H](C(=O)[C@@H](C)[C@@H](O)[C@H](C)CCc1ccc(C)c(O)c1C(=O)O)[C@H]1O[C@](CC)([C@H]2CC[C@](O)(CC)[C@H](C)O2)C[C@@H]1C	MPTP inh 104, B2AR ag 86, rCAG RNA binder 58 | MPTP counter 84 | rCAG bind conf 60 | dCAG dye counter 12 | dCAG dye DR inactive
Cc1c(C(c2ccc(F)cc2)c2c(O)c3ccccc3oc2=O)c(=O)n(-c2ccccc2)n1C (stereo unspecified)	none
Oc1c(Cl)cccc1Cc1cc(Cl)cc(Cl)c1O	MPTP inh 81, rCAG RNA binder 59 (no result: T cell modulator) | MPTP counter 64 | rCAG bind conf 62 | dCAG dye counter 16 | dCAG dye DR inactive
CC(C)CNC(=O)c1c(N)n(Cc2ccco2)c2nc3ccccc3nc12	none
O=c1[nH]c2ccccc2n1C1CCN(C(CCc2ccccc2)c2nnnn2C2CCCCC2)CC1 (stereo unspecified)	none (no result: B2AR ag, V-ATPase pHluor, T cell modulator)
COc1ccc(CC(=O)N(CCN(C)C)CC2CCCN(Cc3ccccc3F)C2)cc1 (stereo unspecified)	Granule exo inh 63 | Granule exo CP1 inactive
COC(=O)C1=C(c2ccc(C(C)=O)cc2)C[C@@H]2CC[C@H]1N2C(=O)NC1CCCCC1	Granule exo inh 65 | Granule exo CP1 inactive
CN1C2CCC1CC(OC(c1ccccc1)c1ccc(Cl)cc1)C2 (stereo unspecified)	none (no result: MPTP inh, B2AR ag, Granule exo inh, V-ATPase pHluor, T cell modulator)
CCOC(=O)[C@]12Cc3ccc(C)cc3[C@H]1N(C1CCCCC1)C(=O)c1cc(OC)ccc12	Granule exo inh 84 (no result: B2AR ag, V-ATPase pHluor, T cell modulator) | Granule exo CP1 inactive
CC(Cc1ccccc1)NCC(=O)Nc1cc(N(C)C)nc2ccccc12 (stereo unspecified)	Granule exo inh 62 | Granule exo CP1 inactive
O=S1(=O)NCC2(CC2)CN1Cc1ccccc1	none (no result: B2AR ag, V-ATPase pHluor, T cell modulator)
CCOC(=O)[C@]12Cc3c(cc(OC)c(OC)c3OC)[C@H]1N(C1CCCCC1)C(=O)c1ccccc12	Granule exo inh 63 (no result: B2AR ag, V-ATPase pHluor, T cell modulator) | Granule exo CP1 inactive
CN1CC2CN(Cc3ccccc3)S(=O)(=O)C2C1 (stereo unspecified)	none (no result: B2AR ag, V-ATPase pHluor, T cell modulator)
CN(C)CCN(CC1CCCN(Cc2ccccc2F)C1)C(=O)Cc1ccccc1F (stereo unspecified)	none
COC(=O)c1ccc(NC(=O)CSc2nc3ccc(N4C(=O)C5C6C=CC(C6)C5C4=O)cc3s2)cc1 (stereo unspecified)	Granule exo inh 81 | Granule exo CP1 85
COC1CC2C=C(C)C=CC=CC(=O)NC(c3ccccc3)CC=CCCC(O)CC(=O)C2=C1O (stereo unspecified)	none (no result: B2AR ag, V-ATPase pHluor, T cell modulator)
COc1ccc2c(c1O)-c1c(OC)c(OC)cc3c1[C@H](C2)N(C)CC3	none
O=C1CCC2(O)C3Cc4ccc(O)c5c4C2(CCN3Cc2ccoc2)C1O5 (stereo unspecified)	none (no result: B2AR ag, T cell modulator)
C#C[C@]1(O)CC[C@H]2[C@@H]3[C@H](O)C[C@H]4C[C@@H](O)CC[C@]4(C)[C@H]3CC[C@@]21C	none (no result: B2AR ag, T cell modulator)
Cc1ccc(OCC(=O)N2CCN(C3CCC(c4ccccc4)CC3)CC2)cc1 (stereo unspecified)	Granule exo inh 95 | Granule exo CP1 inactive
NC(Cc1ccc(N(CCCl)CCCl)cc1)C(=O)O (stereo unspecified)	none (no result: MPTP inh, B2AR ag, Granule exo inh, V-ATPase pHluor, T cell modulator)
CCOC(=O)[C@]12Cc3cc(N(C)C)ccc3[C@H]1N(Cc1ccccc1)C(=O)c1ccccc12	none (no result: T cell modulator)
Cc1nc2cc(OC(=O)N(C)Cc3cccc(-c4ccncc4)c3)ccc2s1	none (no result: B2AR ag, V-ATPase pHluor, rCAG RNA binder, T cell modulator)
CCOC(=O)[C@]12Cc3cc(Cl)ccc3[C@H]1N(Cc1ccccc1)C(=O)c1ccccc12	Granule exo inh 87 (no result: T cell modulator) | Granule exo CP1 inactive
CC(C)c1ccc(C(c2c(O)c3ccccc3oc2=O)c2c(O)c3ccccc3oc2=O)cc1	MPTP inh 78, rCAG RNA binder 94 (no result: B2AR ag, T cell modulator) | MPTP counter inactive | MPTP swell DR 3.9 | MPTP counter DR <2.5 | rCAG bind conf 95 | dCAG dye counter 82
Cc1cccc(NP(=O)(Oc2ccccc2)Oc2ccccc2)c1C	Granule exo inh 58 | Granule exo CP1 inactive
O=C1/C(=C\c2ccc(Cl)cc2Cl)N2CCC1CC2	Granule exo inh 65 | Granule exo CP1 inactive
